Screens (PubChem)
Compounds with a hit are over-represented: about 2.9% of the library has one in this group of screens.
B2AR ag = human beta-2 adrenergic receptor agonism by FAP. Am2.2-beta2AR cells, FAP receptor internalization, flow cytometry. response, % (no concentration beside the values). 340,000 compounds, 0.43% hits;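 active = response above a set limit, near 3 SD of response in nonfluorescent compounds, cut at about 42% in these data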
ATG4B inhibitor = ATG4B (human) cysteine protease inhibition; Q9Y4P1; ATG4B cleavage of LC3-PLA2, NBD-HPC fluorescence, 1 h; inhibition, % at 8.33 µM; 340,000 compounds, 0.51% hits; AID 504462; in the data active = inhibition above about 40%
MEKK3 PB1 HTS = raises or lowers MEK5 binding to the human MEKK3 PB1 domain; Q99759; bead-based flow cytometry, Alexa488-MEK5 binding to MEKK3; actives lie on both sides; 0 = blocked by unlabeled MEK5, 100 = vehicle; binding response (% of control), % at 10 µM; 290,000 compounds, 1.4% hits; AID 1529;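 active = binding response more than 3 SD above or below the average of its plate-row segment, actives on both sides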;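 also: Alexa488 bead fluorescence after subtracting the streptavidin-only scavenger bead signal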
Target sequence (Q99759 whole entry, looked up, the tested form may be a part): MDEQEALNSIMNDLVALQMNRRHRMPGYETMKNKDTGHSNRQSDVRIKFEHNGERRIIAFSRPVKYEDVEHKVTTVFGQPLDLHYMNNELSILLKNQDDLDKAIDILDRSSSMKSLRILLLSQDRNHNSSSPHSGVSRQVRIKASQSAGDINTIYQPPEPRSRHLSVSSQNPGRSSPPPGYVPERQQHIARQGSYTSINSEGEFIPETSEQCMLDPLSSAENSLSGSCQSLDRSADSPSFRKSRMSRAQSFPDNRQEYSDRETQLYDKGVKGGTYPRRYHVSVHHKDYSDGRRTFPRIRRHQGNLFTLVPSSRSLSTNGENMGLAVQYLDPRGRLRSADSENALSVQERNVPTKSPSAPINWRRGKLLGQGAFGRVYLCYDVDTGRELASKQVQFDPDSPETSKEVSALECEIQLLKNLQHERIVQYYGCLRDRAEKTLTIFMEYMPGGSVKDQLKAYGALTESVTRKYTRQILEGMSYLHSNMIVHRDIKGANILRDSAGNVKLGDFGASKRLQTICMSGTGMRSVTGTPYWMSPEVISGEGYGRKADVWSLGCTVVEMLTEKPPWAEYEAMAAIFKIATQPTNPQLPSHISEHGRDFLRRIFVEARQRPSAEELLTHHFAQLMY
Dynein transport = dynein cargo transport inhibition; 3617.4 mouse cells, GR-EGFP nuclear translocation imaging; test concentration mostly 20 µM; stimulated with dexamethasone, 1 µM; active compounds read low; z-score, hits read low; 220,000 compounds, 0.47% hits; AID 1381;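 active = plate z-score of nuclear minus cytoplasmic receptor signal below a set negative limit, without overly bright fluorescence or cell loss, cut at about -3.5 in these data, passing the limit was not always enough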;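 also: z-score of nuclear minus cytoplasmic ring GR-EGFP intensity difference per well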
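Medium: Induction medium lacking tetracycline, stripped serum | Probe or stimulus: 1.0 µM final dexamethasone stimulus | Schedule: 48 h induction, then 1 h compound, then 30 min agonist, 37 °C | Signal: Automated 10x imaging of fixed Hoechst-stained cells | Evaluation: Per-cell GR-EGFP intensity, nucleus versus surrounding cytoplasmic ring, well-averaged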
MEKK2mut PB1 HTS = signal of MEK5 binding to mutant human MEKK2 PB1 domain; 290,000 compounds, 0.35% hits; AID 1530; bead flow cytometry, Alexa488-MEK5 binding to MEKK2 mutant; percent response, % at 10 µM; in the data active = percent response above about 24%, passing the limit was not always enough
MEKK2wt PB1 HTS = raises or lowers MEK5 binding to wildtype human MEKK2 PB1 domain | 290,000 compounds, 1.1% hits | binding response (% of control), % at 10 µM | Q9Y2U5 | bead flow cytometry, Alexa488-MEK5 binding to MEKK2 WT; actives lie on both sides; in the data active = binding response below about 67% or above about 130%
MEKK2wt confirm = raises or lowers MEK5 binding to wildtype human MEKK2, retest. shares compounds with MEKK3 PB1 HTS. bead flow cytometry, Alexa488-MEK5 binding to MEKK2 WT; actives lie on both sides. binding response (% of control), % at 10 µM. 5,900 compounds, 2.4% hits. AID 1892; in the data active = binding response below about 16% or above about 210%; inactive = in between
MEKK2mut-MEK5 = signal of MEK5 binding to mutant human MEKK2, retest; bead flow cytometry, Alexa488-MEK5 binding to MEKK2 mutant; AID 1893; shares compounds with MEKK3 PB1 HTS; percent response, % at 10 µM; 5,900 compounds, 2% hits; in the data active = percent response mostly above about 71%, no sharp cut-off; inactive = mostly below about 38%;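 also: higher means compound restores mutant binding toward wildtype level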
MEKK3-MEK5 inh = confirmation of inhibitors of MEK5 binding to human MEKK3 | binding response (% of control), % at 10 µM | shares compounds with MEKK3 PB1 HTS | 5,900 compounds, 1.8% hits | AID 1894 | bead flow cytometry, Alexa488-MEK5 binding to MEKK3; active compounds read low;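 active = binding response below 72% of control, or above a set upper limit, though filed actives all read lower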;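 also: lower values mean stronger disruption of MEK5 binding to MEKK3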
Hits are given with their value; i = inactive; nt = no result shown; [ ] = another dose, or the depositor's remark.

SMILES	B2AR ag	ATG4B inhibitor	MEKK3 PB1 HTS	Dynein transport	MEKK2mut PB1 HTS	MEKK2wt PB1 HTS	MEKK2wt confirm	MEKK2mut-MEK5	MEKK3-MEK5 inh
COc1ccc2nc(C)cc(Nc3ccc(C)cc3)c2c1	i	i	i	nt	i	i	nt	nt	nt
O=C(N/N=C/c1ccccc1F)NC1CCCCC1	i	i	140	i	i	i	i	i	68
Oc1[nH]c(=S)sc1C=C1N=c2ccccc2=N1	i	i	i	i	i	i	nt	nt	nt
O=c1[nH]ncc(NCc2ccc(Cl)cc2)c1Cl	i	i	132	i	i	i	i	i	i
CCN(CC)c1c2c(c(C#N)c3nc4ccccc4n13)CCC2	i	i	69[inhibitor]	i	i	i	i	i	i
CCNC(=O)n1nccc1C(C)Oc1ccccc1 (stereo not drawn)	i	i	i	i	i	i	nt	nt	nt
CN(C)CCCN(C(=O)c1ccc(S(=O)(=O)N2CCCCCC2)cc1)c1nc2c(F)cccc2s1	i	i	i	nt	i	134.0	i	i	i
C/C(=N\NC(=O)c1ccc(N2CCCC2=O)cc1)c1ccccc1	i	i	i	nt	i	i	nt	nt	nt
CN(C)CCCNC(=O)c1ccccn1	i	i	i	i	i	i	nt	nt	nt
Cc1ccccc1OCc1nnc(SCC(=O)N2CCc3ccccc32)n1C	i	i	2.0[inhibitor]	i	i	2.0[inhibitor]	i	i	i
CC#CCN1c2ccccc2[C@]23C[C@@H](C(=O)OC)N(C(=O)c4ccco4)C2=NC(C(=O)OC)=C(C(=O)OC)[C@H]13	i	i	i	i	i	151.0	i	i	i
N#Cc1ccsc1NC(=O)CN1CCCCCC1	i	i	i	i	i	i	nt	nt	nt
Cc1sc2ncn(CC(=O)NCCCC(=O)N3CCCCC3)c(=O)c2c1C	i	i	i	nt	i	i	nt	nt	nt
O=C(CNC(=O)c1ccc(N2C(=O)c3ccccc3C2=O)cc1)OCC(=O)c1cccc2ccccc12	i	i	2.0[inhibitor]	i	i	4.0[inhibitor]	i	i	i
O=c1cc(N2CCCC2)c2ccccc2o1	i	i	1.0[inhibitor]	i	i	nt	i	i	i
S=C(NCc1ccccc1)NCc1ccc(CNC(=S)NCc2ccccc2)cc1	i	i	i	i	i	i	nt	nt	nt
COc1ccc(C(=O)N2CCN(CCCc3ccccc3)CC2)cc1OC	i	i	i	nt	i	i	nt	nt	nt
O=S1(=O)CC(O)C(NCc2ccco2)C1 (stereo not drawn)	i	i	75.0[inhibitor]	i	i	i	i	i	i
CCCCCN(C(=O)CCC(=O)OCc1cccc(F)c1)c1c(N)n(CCCC)c(=O)[nH]c1=O	i	i	nt	nt	nt	nt	nt	nt	nt
CCC(C)(C)NS(=O)(=O)c1cc(CN2C(=O)c3cccnc3C2=O)ccc1OC	i	i	i	nt	i	i	nt	nt	nt
Cc1ccc(C(=O)N/C(=C\c2cccs2)C(=O)NCCc2c[nH]c3ccccc23)cc1	i	i	129	i	i	i	i	i	i
COc1cc(NC(=O)COC(=O)C=C(C)C)c(C)cc1[N+](=O)[O-]	i	i	i	i	i	i	nt	nt	nt
COc1ccc(S(=O)(=O)N2CCCCC2)cc1NC(=O)CCNC(=O)c1ccc(Br)cc1	i	i	nt	nt	nt	nt	nt	nt	nt
Cc1ccccc1NC(=S)N(Cc1ccco1)C(C)c1ccccn1 (stereo not drawn)	i	i	i	i	i	i	nt	nt	nt
COc1ccc(-c2ncccc2O)cc1	i	i	i	i	i	i	nt	nt	nt
COC(=O)C(Cc1ccc(O)cc1)NC(=O)C(C)Oc1ccccc1 (stereo not drawn)	i	i	0.0[inhibitor]	i	i	-5.0[inhibitor]	i	i	i
